Bioassay records deposited in PubChem BioAssay by Johns Hopkins Ion Channel Center.
A selection: hits, their analogues and other compounds. The true share with any hit is near 3.7%.
KCNK9 block: KCNK9 potassium channel inhibitors, primary screen, HEK293 cells, thallium flux; B-score at 10 µM; FluxOR thallium flux fluorescence; hits give low values; Potassium channel subfamily K member 9 (Homo sapiens), Q9NPC2; 1.2% of 310,000 active;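 active means ratio B-score over 3 SD below the library mean, with starting fluorescence within 5 SD of its mean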;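 further: negative B-score means less thallium flux so channel inhibition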
Target sequence (Q9NPC2 whole entry, looked up): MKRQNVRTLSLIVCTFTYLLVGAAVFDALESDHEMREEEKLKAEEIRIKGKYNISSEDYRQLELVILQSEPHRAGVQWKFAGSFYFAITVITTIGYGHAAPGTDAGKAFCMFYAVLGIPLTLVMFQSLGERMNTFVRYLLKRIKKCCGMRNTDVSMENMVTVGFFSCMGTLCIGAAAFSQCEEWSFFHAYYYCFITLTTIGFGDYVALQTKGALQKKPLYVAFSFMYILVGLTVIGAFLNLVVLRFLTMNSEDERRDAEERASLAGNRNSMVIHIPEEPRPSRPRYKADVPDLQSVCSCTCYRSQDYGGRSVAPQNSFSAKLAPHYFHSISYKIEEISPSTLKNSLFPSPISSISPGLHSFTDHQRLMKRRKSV
KCNK3 inh: human KCNK3 channel inhibitors, primary screen, CHO cells, FluxOR thallium flux, B-score; B-score at 10 µM; 0.84% of 340,000 active; Potassium channel subfamily K member 3 (Homo sapiens), O14649; FluxOR fluorescence; hits give low values;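 active means B-score under library mean minus 4 SD, starting fluorescence ratio at most library mean plus 5 SD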;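 further: more negative B-score means stronger inhibition of thallium flux through KCNK3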
Kir21 block: inhibitors of mouse Kir2.1 inward-rectifier potassium channel | HEK293-Kir2.1, FluxOR thallium flux fluorescence; hits give low values | B-score at 10 µM | 0.85% of 310,000 active;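 active means fluorescence ratio B-score at or below minus 3 SD of library scores, with starting-brightness B-score within 2 SD, cut at about -4.2 in these data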;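 further: channel flux triggered by added potassium and thallium sulfate stimulus; B-score of peak minus minimum fluorescence over baseline after thallium stimulus; more negative B-score means stronger Kir2.1 block with less thallium influx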
Target sequence (P35561 whole entry, looked up): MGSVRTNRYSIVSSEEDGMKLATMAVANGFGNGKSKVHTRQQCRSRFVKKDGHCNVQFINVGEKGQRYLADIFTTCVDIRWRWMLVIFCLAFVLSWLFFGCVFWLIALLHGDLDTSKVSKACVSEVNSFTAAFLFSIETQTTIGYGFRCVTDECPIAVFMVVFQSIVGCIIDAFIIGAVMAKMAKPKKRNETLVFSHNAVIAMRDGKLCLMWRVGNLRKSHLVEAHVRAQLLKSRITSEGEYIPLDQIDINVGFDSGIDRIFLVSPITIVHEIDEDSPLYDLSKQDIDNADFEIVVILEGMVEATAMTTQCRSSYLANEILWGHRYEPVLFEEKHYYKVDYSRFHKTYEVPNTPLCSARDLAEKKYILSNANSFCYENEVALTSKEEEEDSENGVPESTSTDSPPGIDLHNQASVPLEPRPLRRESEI
KCNQ1 block: inhibitors of human KCNQ1 channel, primary screen, cell-based, thallium flux, high-throughput. AID 2642, 2010. Potassium voltage-gated channel subfamily KQT member 1 (Homo sapiens), P51787. B-score at 10 µM. CHO-K1 KCNQ1, FluxOR thallium flux fluorescence; hits give high values. 1.3% of 310,000 active;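 active means compounds whose thallium flux B-score, printed positive for inhibition, exceeds three library SD while starting fluorescence stays within three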;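 further: channel opened by potassium depolarization with thallium stimulus after 20 min compound exposure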
KCNQ1 act: potentiators or activators of KCNQ1 channel, primary screen, cell-based, thallium flux, high-throughput; Potassium voltage-gated channel subfamily KQT member 1 (Homo sapiens), P51787; CHO-K1 KCNQ1, thallium flux FluxOR fluorescence; hits give high values; B-score at 10 µM; 0.35% of 310,000 active; AID 2648, 2010;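 active means fluorescence ratio B-score, a plate-corrected score, at least three library SD, with initial intensity B-score within 5 SD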
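Schedule – 37 °C overnight plating, 90-min dark dye load, 20-min compound pretreatment · System – stable KCNQ1 CHO-K1 line · Probe or stimulus – thallium- and potassium-containing depolarizing buffer · Measured by – kinetic FluxOR fluorescence, 10 s baseline plus 110 s post-stimulus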
hERG rescue: hERG rescue from dofetilide block, primary screen, cell-based, CHO-hERG, FluxOR thallium flux, dofetilide IC70. Voltage-gated inwardly rectifying potassium channel KCNH2 (Homo sapiens), Q12809. 0.51% of 310,000 active. AID 1511, 2009. dofetilide IC70 present. activation (rescue from dofetilide block), less the hit threshold, % at 10 µM;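 active means activation above the mean of controls blocked by dofetilide plus 5 SD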;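 further: thallium influx through hERG after potassium depolarization seen as dye fluorescence rise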
KCNQ1 inh valid: KCNQ1 potassium channel inhibitors, confirmation, cell-based, Tl flux, duplicate. KCNQ1 cell line, FluxOR thallium flux fluorescence. 93% of 1,600 active. shares compounds with KCNQ1 block. inhibition, % at 10 µM;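 active means primary screen active, with duplicate mean exceeding buffer control mean plus 3 SD of buffer wells, cut at about 28% in these data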
CHO KCNQ1 ctr: thallium flux effects in parental CHO cells, counter-screen for KCNQ1 inhibitor project, cell-based, Tl flux; shares compounds with KCNQ1 block; fluorescence ratio (Tl flux) at 10 µM; 21% of 1,600 active; AID 588366, 2011; parental CHO-K1, FluxOR thallium flux fluorescence ratio; hits give low values; zero means no signal rise above baseline;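 active means mean of duplicate thallium-flux fluorescence ratios in parental host cells more than 5 SD below the buffer control mean, cut at about 0.38 in these data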;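 further: ratio is peak minus minimum fluorescence divided by baseline fluorescence; actives read low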
KCNQ1 ephys val: KCNQ1 channel inhibitors, confirmation, orthogonal assay, cell-based, automated electrophysiology; shares compounds with KCNQ1 block; KCNQ1-CHO cells, automated patch clamp current; calls only at 10 µM; 20% of 490 active;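 active means KCNQ1 current drop exceeding 3 SD of negative control wells, seen in both duplicate runs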;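 further: steady state current during a 2 s step from -80 to +40 mV; negative values mean current inhibition and positive values mean potentiation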
KCNQ2 inh: KCNQ2 channel inhibition, selectivity assay for KCNQ1 inhibitor project, cell-based | shares compounds with KCNQ1 block | 71% of 1,600 active | inhibition, % at 10 µM | KCNQ2 cells, FluxOR thallium flux fluorescence;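 active means mean percent inhibition of the KCNQ2 thallium signal more than 5 SD above the buffer-only control wells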;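 further: KCNQ2 expressed in CHO cells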
KCNQ1 KCNE1 spec: KCNQ1/KCNE1 channel inhibition, selectivity assay for KCNQ1 inhibitor project, CHO-K1 cells, thallium flux, FluxOR | 77% of 1,600 active | shares compounds with KCNQ1 block | inhibition, % at 10 µM | FluxOR thallium flux fluorescence;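 active means mean percent inhibition of duplicate wells above the buffer-only control mean plus 3 SD of those controls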
Each line names hits and unclear results; the compound was inactive in the other large screens (follow-up assays come after a bar, where shown).

CCOC(=O)N1CCN(c2nc3ccccc3nc2C(C#N)S(=O)(=O)c2ccc(C)cc2)CC1 (stereo unspecified)	KCNQ1 block 9 | KCNQ1 inh valid 61 | CHO KCNQ1 ctr inactive | KCNQ2 inh inactive | KCNQ1 KCNE1 spec 50%
Cc1cc(C)c(CSc2ncc(-c3ccc([N+](=O)[O-])cc3)[nH]2)c(C)c1	KCNQ1 block 16 | KCNQ1 inh valid 140 | CHO KCNQ1 ctr inactive | KCNQ1 ephys val inactive | KCNQ2 inh 93% | KCNQ1 KCNE1 spec 184%
Cc1ccc(C)c(S(=O)(=O)NCC(c2ccc3c(c2)OCO3)N2CCOCC2)c1 (stereo unspecified)	none
CCC(C)n1c(NC(=O)c2ccccc2)c(C#N)c2nc3ccccc3nc21 (stereo unspecified)	KCNQ1 block 8 | KCNQ1 inh valid 82 | CHO KCNQ1 ctr inactive | KCNQ2 inh 64% | KCNQ1 KCNE1 spec inactive
Cc1ccccc1OCCCCn1cnc2ccccc21	KCNQ1 block 9 | KCNQ1 inh valid 136.5 | CHO KCNQ1 ctr inactive | KCNQ1 ephys val inactive | KCNQ2 inh 100.3% | KCNQ1 KCNE1 spec 59.0%
COc1cc(C(=O)OCC(=O)NC2CCCCCC2)ccc1OCC(C)C	none
COc1ccc(/C=C2\Oc3cc(OCC(=O)N4CC(O)C[C@H]4C(=O)O)ccc3C2=O)cc1OC (stereo partly specified)	none
CN(CC(=O)Nc1ccccc1C(F)(F)F)C(=O)CC1OC(=O)c2ccccc21 (stereo unspecified)	none
O=S(=O)(c1ccc2c(c1)OCCO2)N1CCNCC1	none
COc1ccc(CCNC(=O)/C=C/c2ccc(S(=O)(=O)N3CCOCC3)cc2)cc1	none (no result: KCNK9 block, Kir21 block, KCNQ1 block, KCNQ1 act, hERG rescue)
O=C(c1ccccc1)c1sc(N2CCCCCC2)nc1-c1ccccc1	KCNQ1 block 7 | KCNQ1 inh valid 124.0 | CHO KCNQ1 ctr inactive | KCNQ1 ephys val inactive | KCNQ2 inh 122.7% | KCNQ1 KCNE1 spec active
C=CCOc1ccccc1CN1CCCCCC1	none
CN(Cc1cccnc1)C(=O)c1cc(COc2ccc3c(c2)CCCC3)on1	KCNQ1 block 7 | KCNQ1 inh valid 115 | CHO KCNQ1 ctr inactive | KCNQ1 ephys val inactive | KCNQ2 inh 81% | KCNQ1 KCNE1 spec 46%
COc1ccc(N(CC(O)Cn2c3ccccc3c3ccccc32)S(=O)(=O)c2ccccc2)cc1 (stereo unspecified)	KCNK9 block -7.5, KCNQ1 block 11 | KCNQ1 inh valid 107 | CHO KCNQ1 ctr inactive | KCNQ1 ephys val inactive | KCNQ2 inh inactive | KCNQ1 KCNE1 spec 148%
CC(=O)Nc1cccc(NC(=O)c2cccc(S(=O)(=O)N3CCN(Cc4ccccc4)CC3)c2)c1	none
COc1cc(OC)cc(C(=O)Nc2nc(CC(=O)NCCc3ccccc3)cs2)c1	KCNQ1 block 15 | KCNQ1 inh valid 48 | CHO KCNQ1 ctr inactive | KCNQ2 inh 111% | KCNQ1 KCNE1 spec 103%
Cc1cccc2c1Sc1ccc(Cl)cc1CC2N1CCNCC1 (stereo unspecified)	KCNK3 inh -11.9, KCNQ1 block 9 | KCNQ1 inh valid 123.0 | CHO KCNQ1 ctr 0.303 | KCNQ2 inh 116.3% | KCNQ1 KCNE1 spec 166.5%
CC(=O)Nc1cccc(NC(=S)Nc2ccc(F)c(Cl)c2)c1	KCNQ1 block 8 | KCNQ1 inh valid 61 | CHO KCNQ1 ctr inactive | KCNQ2 inh inactive | KCNQ1 KCNE1 spec inactive
CCCCN(C(=O)c1cccs1)c1c(N)n(Cc2ccccc2)c(=O)[nH]c1=O	none (no result: KCNK9 block, Kir21 block, KCNQ1 block, KCNQ1 act, hERG rescue)
COc1ccccc1NC(=O)C(C)Sc1nc(-c2ccccc2)cn1N (stereo unspecified)	none (no result: KCNK9 block, Kir21 block, KCNQ1 block, KCNQ1 act, hERG rescue)
c1cncc(CNc2ncnc3sccc23)c1	KCNQ1 block 10 | KCNQ1 inh valid inactive | CHO KCNQ1 ctr inactive | KCNQ2 inh inactive | KCNQ1 KCNE1 spec inactive
COc1ccccc1NS(=O)(=O)c1ccc(C(=O)NCC(c2cccs2)N2CCOCC2)cc1 (stereo unspecified)	none (no result: KCNK9 block, Kir21 block, KCNQ1 block, KCNQ1 act, hERG rescue)
O=C(c1ccc(-c2ccccc2Cl)o1)N1CCN(c2ccccc2O)CC1	KCNQ1 block 8 | KCNQ1 inh valid active | CHO KCNQ1 ctr inactive | KCNQ1 ephys val inactive | KCNQ2 inh inactive | KCNQ1 KCNE1 spec inactive
Cc1ccc(C)c(NC(=S)NCCSc2ccc(Cl)cc2)c1	KCNQ1 block 8 | KCNQ1 inh valid 121.5 | CHO KCNQ1 ctr inactive | KCNQ1 ephys val inactive | KCNQ2 inh 90.0% | KCNQ1 KCNE1 spec 121.5%
C(=C\c1ccccc1)/CN1CCN(c2ncnc3c2oc2ccccc23)CC1	KCNK3 inh -12.8, KCNQ1 block 7 | KCNQ1 inh valid 149.5 | CHO KCNQ1 ctr 0.312 | KCNQ2 inh 135.0% | KCNQ1 KCNE1 spec 178.5%
Cc1cccc(-c2noc(CN(C)S(=O)(=O)c3cc(Cl)ccc3Cl)n2)c1	KCNK9 block -8, KCNQ1 block 8 | KCNQ1 inh valid active | CHO KCNQ1 ctr 0.35 | KCNQ2 inh inactive | KCNQ1 KCNE1 spec inactive
CC(C)(C)c1ccc(S(=O)(=O)/N=C2\C=C(NS(=O)(=O)c3ccccc3)C(=O)c3ccccc32)cc1	KCNK9 block -7, KCNQ1 block 8 | KCNQ1 inh valid 69.5 | CHO KCNQ1 ctr inactive | KCNQ2 inh 77.3% | KCNQ1 KCNE1 spec 141.5%
COc1ccc(Cl)cc1NC(=S)NCCc1ccc(F)cc1	Kir21 block -4.64, KCNQ1 block 6 | KCNQ1 inh valid 64.0 | CHO KCNQ1 ctr inactive | KCNQ2 inh 114.0% | KCNQ1 KCNE1 spec 50.5%
O=C(CNCc1ccccn1)Nc1ccc([N+](=O)[O-])cc1C(=O)Nc1ccccc1F	none
COc1ccc(-c2nc(C(=O)NCC3CCCO3)cc3c2[nH]c2ccccc23)cc1 (stereo unspecified)	none
c1ccc(CNc2ncnc3sccc23)cc1	none
O=C1NCCN1CCNS(=O)(=O)c1cc(C(F)(F)F)cc(C(F)(F)F)c1	none
